A short description of this experiment: Allosteric activity evaluated as the ratio of the oxygen pressure in mmHg between hemoglobin-compound and compound-free hemoglobin (control) solution at which 50% oxygen saturation's are respectively attained. The method in brief:
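Oxygen equilibrium of human hemoglobin solutions at 2.7 mM Hb with compound at 10 mM, in 50 mM HEPES pH 7.4. P50 ratios are averaged, with standard deviations reported.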

10 molecules from ChEMBL document CHEMBL1125254, “Allosteric modifiers of hemoglobin. 2. Crystallographically determined binding sites and hydrophobic binding/interaction analysis of novel hemoglobin oxygen effectors” (J Med Chem, 1991) can be followed below.

Structures are written as SMILES.

Regarding `CC(C)(Oc1ccc(CNC(=O)c2cc(Cl)cc(Cl)c2)cc1)C(=O)O`, the P50d/P50c is 2.48.

With `CC(C)(Oc1ccc(CC(=O)Nc2ccc(Cl)cc2)cc1)C(=O)O`, the P50d/P50c came out at 2.79.

For the molecule `CC(C)(Oc1ccc(CNC(=O)c2cc(Cl)c(Cl)c(Cl)c2)cc1)C(=O)O`, the P50d/P50c is 2.13.

Take `CC(C)(Oc1ccc(CNC(=O)c2ccc(Cl)cc2)cc1)C(=O)O`: the P50d/P50c amounted to 2.58.

Take `CC(C)(Oc1ccc(CC(=O)Nc2cc(Cl)cc(Cl)c2)cc1)C(=O)O`: the P50d/P50c was 4.32.

As for `CC(C)(Oc1ccc(NC(=O)Nc2cc(Cl)cc(Cl)c2)cc1)C(=O)O`, the P50d/P50c is 3.62.

`CC(C)(Oc1ccc(CCNC(=O)c2ccc(Cl)cc2)cc1)C(=O)O`: the P50d/P50c is 1.74.

Regarding `CC(C)(Oc1ccc(NC(=O)Nc2cc(Cl)c(Cl)c(Cl)c2)cc1)C(=O)O`, the P50d/P50c was determined as 2.57.

For the molecule `CC(C)(Oc1ccc(NC(=O)Nc2ccc(Cl)c(Cl)c2)cc1)C(=O)O`, the P50d/P50c is 1.77.

With `CC(C)(Oc1ccc(CC(=O)Nc2cc(Cl)c(Cl)c(Cl)c2)cc1)C(=O)O`, the P50d/P50c came out at 3.17.
